According to the RNAGym collection of RNA variant scans (doi:10.1002/anie.201605470):

B1: Osa-1-4 twister ribozyme (parent)
chain: CCGCCUAACACUGCCAAUGCCGGUCCCAAGCCCGGAUAAAAGUGGAGGGGGCGG

Variants of: B1
Assay: self-cleavage, relative activity (ratio to wild type); higher = more cleavage; co-transcriptional
How it was run: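 A DNA template for a 54-nucleotide Oryza sativa twister ribozyme was synthesised with 97 % wild-type base and 1 % of each other base at the 48 positions downstream of the cleavage site. It was transcribed in vitro for 2 h at 37 °C, allowing co-transcriptional self-cleavage, then reverse-transcribed with a template-switching oligonucleotide, PCR-amplified and deep-sequenced. Cleavage status was scored from reads with or without upstream sequence. Relative activity is fraction cleaved normalised to wild type.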

Point of comparison: CCGCCUAACACUGCCAACGCCGGUCCCAAGCCCGGAUAAAAGUGGAGGGGGUGG, self-cleavage 1. Against it:
- CCGCCUAACACUGCCAAUGCCGGUCCCAAGCCCGGAUAAAAGAGGAGGGGGGGG — lower, 0.9
- CCGCCUAACACUGCCAAUGCCGGUCCCAAGCCCGGAUAAAAGGGGAGGGGGGGG — lower, 0.65
- CCGCCUAACACUGCCAAUGCCGGUCCCAAGCCCGGAUAAAAGCGGAGGGGGGGG — lower, 0.55
- CCGCCUAACACUGCCAAUGCCGGUCCCAAGCCCGGAUAAAAGUGGAGGGAGUGG — lower, 0.97
- CCGCCUAACACUGCCAAUGCCGGUCCCAAGCCCGGAUAAAAGUGGAGGGCGUGG — lower, 0.57
- CCGCCUAACACUGCCAAUGCCGGUCCCAAGCCCGGAUAAAAGUGGAGGGUGUGG — lower, 0.98
- CCGCCUAACACUGCCAAUGCCGGUCCCAAGCCCGGAUAAAAGAGGAGGGGGCAG — lower, 0.64
- CCGCCUAACACUGCCAAUGCCGGUCCCAAGCCCGGAUAAAAGCGGAGGGGGCAG — lower, 0.43
- CCGCCUAACACUCCCAAUGCCGGUCCCAAGCCCGGAUAAAAGUGGAGGGGGUGG — lower, 0.01
- CCGCCUAACACUACCAAUGCCGGUCCCAAGCCCGGAUAAAAGUGGAGGGGGUGG — lower, 0.14
- CCGCCUAACACUUCCAAUGCCGGUCCCAAGCCCGGAUAAAAGUGGAGGGGGUGG — lower, 0.05
- CCGCCUAACACUGCCAAUGCCGGUCCCAACCCCGGAUAAAAGUGGAGGGGGUGG — lower, 0.04
- CCGCCUAACACUGCCAAUGCCGGUCCCAAUCCCGGAUAAAAGUGGAGGGGGUGG — lower, 0.04
- CCGCCUAACACUGCCAAUGCCGGUCCCAAACCCGGAUAAAAGUGGAGGGGGUGG — lower, 0.04
- CCGCCUAACACUGCCAAUGCCGGUCCCAAGCCCGGAUAAAAGUUGAGGGGGUGG — higher, 1.02
- CCGCCUAACACUGCCAAUGCCGGUCCCAAGCCCGGAUAAAAGUAGAGGGGGUGG — the same, 1
- CCGCCUAACACUGCCAAUGCCGGUCCCAAGCCCGGAUAAAAGUCGAGGGGGUGG — higher, 1.05
- CCGCCUAACACUGCCAAUGCCGGUCCCAAGCCCGGAUAAAAGUGGAGGGGGUAG — the same, 1
- CCGCCUAACACUGCCAAUGCCGGUCCCAAGCCCGGAUAAAAGUGGAGGGGGUCG — lower, 0.17
- CCGCCUAACACUGCCAAUGCCGGUCCCAAGCCCGGAUAAAAGUGGAGGGGGUUG — lower, 0.9
- CCGCCUAACACUGCCAAUGCCGGUCCCAAGCCCGGAUAAAAGUGGAGGGGGCAG — lower, 0.93
- CCGCCUAACACUGCCAAUGCCGGUCCCAAGCCCGGAUAAAAGUGGAUGGGGUGG — lower, 0.4
- CCGCCUAACACUGCCAAUGCCGGUCCCAAGCCCGGAUAAAAGUGGACGGGGUGG — lower, 0.12
- CCGCCUAACACUGCCAAUGCCGGUCCCAAGCCCGGAUAAAAGUGGAAGGGGUGG — lower, 0.45
- CCGCCUAACACUGCCAAUGCCAGUCCCAAGCCCGGAUAAAAGUGGAGGGGGUGG — lower, 0.91
- CCGCCUAACACUGCCAAUGCCCGUCCCAAGCCCGGAUAAAAGUGGAGGGGGUGG — lower, 0.17
- CCGCCUAACACUGCCAAUGCCUGUCCCAAGCCCGGAUAAAAGUGGAGGGGGUGG — lower, 0.88
- CCGCCUAACACUGCCAAUGCCGGUCCCAAGCCCGGAGAAAAGUGGAGGGGGCAG — lower, 0.97
- CCGCCUAACACUGCCAAUGCCGGUCCCAAGCCCGGAAAAAAGUGGAGGGGGCAG — lower, 0.57
- CCGCCUAACACUGCCAAUGCCGGUCCCAAGCCCGGACAAAAGUGGAGGGGGCAG — lower, 0.97
- CCGCCUAACACUGCCAAUGCCGGUCCCAAGCCCUGAUAAAAGUGGAGGGGGUGG — lower, 0.85
- CCGCCUAACACUGCCAAUGCCGGUCCCAAGCCCCGAUAAAAGUGGAGGGGGUGG — lower, 0.65
- CCGCCUAACACUGCCAAUGCCGGUCCCAAGCCCAGAUAAAAGUGGAGGGGGUGG — lower, 0.93
- CCGCCUAACACUGCCAAUGCCGGUCCCAAGCCCGGAUAAAAGUGGAGAGGGUGG — lower, 0.15
- CCGCCUAACACUGCCAAUGCCGGUCCCAAGCCCGGAUAAAAGUGGAGCGGGUGG — lower, 0.11
- CCGCCUAACACUGCCAAUGCCGGUCCCAAGCCCGGAUAAAAGUGGAGUGGGUGG — lower, 0.11
- CCGCCUAACACUGCCAAAGCCGGUCCCAAGCCCGGAUAAAAGUGGAGGGGGUGG — lower, 0.97
- CCGCCUAACACUGCCAAGGCCGGUCCCAAGCCCGGAUAAAAGUGGAGGGGGUGG — lower, 0.86
- CCGCCUAACACUGCCAAUGCCGGUCCCAAGCCCGGAUAAAAGUGGAGGGGGUGG — higher, 1.03
- CCGCCUAACACUGCCAAUGCCGGCCCCAAGCCCGGAUAAAAGUGGAGGGGGGGG — lower, 0.22
- CCGCCUAACACUGCCAAUGCCGGGCCCAAGCCCGGAUAAAAGUGGAGGGGGGGG — lower, 0.06
- CCGCCUAACACUGCCAAUGCCGGACCCAAGCCCGGAUAAAAGUGGAGGGGGGGG — lower, 0.23
- CCGCCUAACACUGCCAAUGCCGGUCCCAAGCCCGGAUAAAAGUGGAGGGGGCAU — lower, 0.79
- CCGCCUAACACUGCCAAUGCCGGUCCCAAGCCCGGAUAAAAGUGGAGGGGGCAA — lower, 0.62
- CCGCCUAACACUGCCAAUGCCGGUCCCAAGCCCGGAUAAAAGUGGAGGGGGCAC — lower, 0.66
- CCGCCUAACACCGCCAAUGCCGGUCCCAAGCCCGGAUAAAAGUGGAGGGGGUGG — lower, 0.65
- CCGCCUAACACAGCCAAUGCCGGUCCCAAGCCCGGAUAAAAGUGGAGGGGGUGG — lower, 0.99
- CCGCCUAACACGGCCAAUGCCGGUCCCAAGCCCGGAUAAAAGUGGAGGGGGUGG — lower, 0.78
- CCGCCUAACACUGCCAAUGCCGGUCCCAAGCCCGCAUAAAAGUGGAGGGGGUGG — lower, 0.63
- CCGCCUAACACUGCCAAUGCCGGUCCCAAGCCCGAAUAAAAGUGGAGGGGGUGG — lower, 0.96
- CCGCCUAACACUGCCAAUGCCGGUCCCAAGCCCGUAUAAAAGUGGAGGGGGUGG — lower, 0.99
- CCGCCUAACACUGCCAAUGCCGGUCCCAAGCCCGGAUAAAAGUGGAGGGGAUGG — lower, 0.88
- CCGCCUAACACUGCCAAUGCCGGUCCCAAGCCCGGAUAAAAGUGGAGGGGUUGG — lower, 0.54
- CCGCCUAACACUGCCAAUGCCGGUCCCAAGCCCGGAUAAAAGUGGAGGGGCUGG — lower, 0.13
- CCGCCUAACACUGCCAAUCCCGGUCCCAAGCCCGGAUAAAAGUGGAGGGGGUGG — lower, 0.18
- CCGCCUAACACUGCCAAUUCCGGUCCCAAGCCCGGAUAAAAGUGGAGGGGGUGG — lower, 0.48
- CCGCCUAACACUGCCAAUACCGGUCCCAAGCCCGGAUAAAAGUGGAGGGGGUGG — lower, 0.93
- CCGCCUAACACUGCCAAUGCCGGUCCCAAGCCCGGAAAAAAGUGGAGGGGGGGG — lower, 0.81
- CCGCCUAACACUGCCAAUGCCGGUCCCAAGCCCGGAGAAAAGUGGAGGGGGGGG — higher, 1.02
- CCGCCUAACACUGCCAAUGCCGGUCCCAAGCCCGGACAAAAGUGGAGGGGGGGG — higher, 1.05
- CCGCCUAACACUGCCAAGGCCGGUCCCAAGCCCGGAUAAAAGUGGAGGGGGCAG — lower, 0.65
- CCGCCUAACACUGCCAAAGCCGGUCCCAAGCCCGGAUAAAAGUGGAGGGGGCAG — lower, 0.8
- CCGCCUAACACUGCCAACGCCGGUCCCAAGCCCGGAUAAAAGUGGAGGGGGCAG — lower, 0.83
- CCGCCUAACACUGCCAAUGCCGGUCCCAAGCCCGGAUAAAAUUGGAGGGGGUGG — lower, 0.13
- CCGCCUAACACUGCCAAUGCCGGUCCCAAGCCCGGAUAAAAAUGGAGGGGGUGG — lower, 0.91
- CCGCCUAACACUGCCAAUGCCGGUCCCAAGCCCGGAUAAAACUGGAGGGGGUGG — lower, 0.39
- CCGCCUAACACUGCCAAUGCCGCUCCCAAGCCCGGAUAAAAGUGGAGGGGGUGG — lower, 0.06
- CCGCCUAACACUGCCAAUGCCGAUCCCAAGCCCGGAUAAAAGUGGAGGGGGUGG — lower, 0.68
- CCGCCUAACACUGCCAAUGCCGUUCCCAAGCCCGGAUAAAAGUGGAGGGGGUGG — lower, 0.25
- CCGCCUAAAACUGCCAAUGCCGGUCCCAAGCCCGGAUAAAAGUGGAGGGGGUGG — lower, 0.62
- CCGCCUAAUACUGCCAAUGCCGGUCCCAAGCCCGGAUAAAAGUGGAGGGGGUGG — lower, 0.87
- CCGCCUAAGACUGCCAAUGCCGGUCCCAAGCCCGGAUAAAAGUGGAGGGGGUGG — lower, 0.95
- CCGCCUAACACUGCCAAUGCCGGUCCCAAGCCCGGAUAAAAGUGGAGGAGGUGG — lower, 0.21
- CCGCCUAACACUGCCAAUGCCGGUCCCAAGCCCGGAUAAAAGUGGAGGCGGUGG — lower, 0.07
- CCGCCUAACACUGCCAAUGCCGGUCCCAAGCCCGGAUAAAAGUGGAGGUGGUGG — lower, 0.15
- CCGCCUAACACUGCCAAUGCCGGUCCCAAGCCCGGAAAAAAGUGGAGGGGGUGG — lower, 0.84
- CCGCCUAACACUGCCAAUGCCGGUCCCAAGCCCGGAGAAAAGUGGAGGGGGUGG — higher, 1.06
- CCGCCUAACACUGCCAAUGCCGGUCCCAAGCCCGGACAAAAGUGGAGGGGGUGG — higher, 1.07
- CCGCCUAACACUGCCAAUGCCGGACCCAAGCCCGGAUAAAAGUGGAGGGGGUGG — lower, 0.33
- CCGCCUAACACUGCCAAUGCCGGGCCCAAGCCCGGAUAAAAGUGGAGGGGGUGG — lower, 0.03
- CCGCCUAACACUGCCAAUGCCGGCCCCAAGCCCGGAUAAAAGUGGAGGGGGUGG — lower, 0.56
- CCGCCUAACACUGCCAAUGCCGGUCCCAAGCCCGGAUAAAAGUGGAGGGGGUGC — lower, 0.94
- CCGCCUAACACUGCCAAUGCCGGUCCCAAGCCCGGAUAAAAGUGGAGGGGGUGU — higher, 1.03
- CCGCCUAACACUGCCAAUGCCGGUCCCAAGCCCGGAUAAAAGUGGAGGGGGUGA — lower, 0.98
- CCGCCUAACACUGCCAAUGCCGGUCCCAAGCCCGGAUAAAAGGGGAGGGGGUGG — lower, 0.88
- CCGCCUAACACUGCCAAUGCCGGUCCCAAGCCCGGAUAAAAGCGGAGGGGGUGG — lower, 0.62
- CCGCCUAACACUGCCAAUGCCGGUCCCAAGCCCGGAUAAAAGAGGAGGGGGUGG — the same, 1
- CCGCCUAACACUGCCAAUGCCGGUCCCAAGCCCGGAUAAAAGUGCAGGGGGUGG — lower, 0.07
- CCGCCUAACACUGCCAAUGCCGGUCCCAAGCCCGGAUAAAAGUGAAGGGGGUGG — lower, 0.54
- CCGCCUAACACUGCCAAUGCCGGUCCCAAGCCCGGAUAAAAGUGUAGGGGGUGG — lower, 0.17
- CCGCCUAACACGGCCAAUGCCGGUCCCAAGCCCGGAUAAAAGUGGAGGGGGCAG — lower, 0.18
- CCGCCUAACACCGCCAAUGCCGGUCCCAAGCCCGGAUAAAAGUGGAGGGGGCAG — lower, 0.37
- CCGCCUAACACAGCCAAUGCCGGUCCCAAGCCCGGAUAAAAGUGGAGGGGGCAG — lower, 0.28
- CCGCCUAACACUGCCAAUGCCGGGCCCAAGCCCGGAUAAAAGUGGAGGGGGCAG — lower, 0.03
- CCGCCUAACACUGCCAAUGCCGGCCCCAAGCCCGGAUAAAAGUGGAGGGGGCAG — lower, 0.08
- CCGCCUAACACUGCCAAUGCCGGACCCAAGCCCGGAUAAAAGUGGAGGGGGCAG — lower, 0.09
